# Shown is part of a subset that was picked to be rich in hits.
# INS promoter act = TRM-6 insulin promoter activation | TRM-6 cells (human fetal islet line), insulin promoter eGFP reporter, imaging; plate-scaled: unstimulated 0, stimulated control 100 | activation, % at 2 µM | hit rate 0.81% among 130,000 | AID 1296;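 active = activation at 2 µM above a set limit, confirmed on inspection of the cell images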;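 note: share of cells whose green reporter signal exceeds an intensity cutoff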
#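 test system = TRM-6 insulin promoter–eGFP reporter cells | benchmarks = stimulated versus unstimulated wells as plate controls | read-out basis = percent cells above green-intensity threshold, converted to percent activation versus plate controls | detection = fixed-cell fluorescence microscopy, eGFP plus Hoechst | incubation = tamoxifen pre-incubation 15 h overnight, then compound exposure 48 h at 37 °C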
# The depositor's hits bear a star; + = active, no number; [ ] = dose if it differs, or a comment.
SMILES,INS promoter act
N#Cc1ccccc1NC(=O)c1cc(=O)c2ccccc2o1,0
CC(C)c1nc(CN2CCCCC2)cc(=O)[nH]1,5
CC1CCCCC1NC(=O)Cn1[nH]c(=O)c2ccccc2c1=O (configuration not stated),7
COc1cc(C(=O)Nc2cnc(NC(=O)C(C)C)cc2C)cc(OC)c1OC,0
COc1ccc(NC(=O)/C=C/c2ccc(F)cc2)cn1,7
CCOc1ccc(CCNC(=O)C(CCC(N)=O)NC(=O)OCc2ccccc2)cc1OCC (configuration not stated),229*
CCN1C(=O)c2cccc3c(S(=O)(=O)NC(Cc4c[nH]c5ccccc45)C(=O)O)ccc1c23 (configuration not stated),-9
CCCCOC(=O)CNc1n[nH]c(=S)[nH]c1=O,0
NC(=O)C1CCN(CC(=O)NC2CCCc3ccccc32)CC1 (configuration not stated),-4
Clc1ccc(OCc2nc(-c3ccncc3)no2)c(Cl)c1,8
CC(c1ccco1)N(C(=O)c1ccccc1NS(=O)(=O)c1cccc([N+](=O)[O-])c1)c1ccccn1 (configuration not stated),7
O=C1[C@H]2[C@H]3[C@H](O)[C@H](O)C/C(=N\OC[C@@H](O)COCc4ccco4)[C@@H]3CC[C@H]2C(=O)N1c1ccc(F)cc1F,-5
CN(C)c1ccc(/C=N/N2C(=N)N(c3ccccc3)C(=S)C2=Nc2ccccc2)cc1,252
CCc1nnc(NC(=O)CSc2nc(-c3ccc(OC)cc3)ns2)s1,-25
Cn1c(N)c(C(=O)COC(=O)c2cncc(Br)c2)c(=O)n(C)c1=O,-10
COc1cc(S(=O)(=O)Nc2cccc(C)c2)ccc1NC(=O)c1ccncc1,-7
CC(=O)c1cccc(N(CC(=O)Nc2ccc(F)cc2)S(C)(=O)=O)c1,3
Cc1cc(C(=O)CSc2nnc(-c3cccnc3)n2-c2ccccc2F)c(C)n1CC1CCCO1 (configuration not stated),91*
CCc1ccc(OC)c(S(=O)(=O)NCCOc2ccccc2)c1,226
COc1cccc(-n2nc(-c3ccnn3-c3ccc(F)cc3)c(=O)n(C)c2=O)c1,-4
COc1nnc(-c2ccc(N3CCCCC3)c(N)c2)c2ccccc12,-3
COc1ccccc1NS(=O)(=O)c1cc([N+](=O)[O-])ccc1N/N=C/c1c[nH]c2ccccc12,264*
CCOC(=O)C1CCN(C(=O)COc2ccc(Cl)cc2)CC1,0
COc1ccc(OC)c(NC(=O)CN2CCC(C(=O)c3ccc(C)cc3)CC2)c1,-83
CNc1nc(N/N=C/c2ccc([N+](=O)[O-])cc2)nc(Nc2ccccc2)n1,0
SMILES,INS promoter act
CCOC(=O)NNC(=O)C12CC3CC(CC(C3)C1)C2,8
CCN(CC)c1ccc2cc(-c3nc(-c4ccc(OC)cc4)cs3)c(=O)oc2c1,223*[fluoresces]
COc1ccc(C(CC(=O)O)NC(=O)c2ccccc2)cc1OC (configuration not stated),64
COc1ccccc1C1SCCN1S(=O)(=O)c1cccc(C(F)(F)F)c1 (configuration not stated),3
O=C(CN1CCN(S(=O)(=O)c2ccc(Br)cc2)CC1)Nc1ccc(F)cc1F,136*
CCOc1ccc(C2OC34CCCCC3C(C#N)(C#N)C2(C#N)C(=N)O4)cc1OC (configuration not stated),-6
Nc1c(C(=O)NCc2ccccc2)sc2nc(N3CCOCC3)c3c(c12)CCCC3,8
CC1SC(c2ccc(Cl)cc2)NC1=O (configuration not stated),444*
O=C(NCCn1cc(SCc2ccc(F)cc2)c2ccccc21)c1ccccc1F,10
COc1ccc(-c2nnn(CC(=O)NCc3ccccc3)n2)cc1OC,277
COc1cc(C)nc(N2CCC(C(N)=O)CC2)n1,-3
Cc1ccc(OCCC(=O)Nc2c(C)n(C)n(-c3ccccc3)c2=O)cc1,162
COC(=O)[C@H](C)NC(=O)Nc1cccc(C)c1,0
Cc1ccc(C2C(C#N)=C(N)SC(N)=C2C#N)cc1,121*
COc1ccc(NC2=C(C(C)=O)C(c3ccc(OC)cc3)C(C(C)=O)C(C)(O)C2)cc1 (configuration not stated),317*
Cc1ccc(/C([O-])=C(/C(=S)NCc2ccccc2)[n+]2cccc(CO)c2)cc1[N+](=O)[O-],+
CC(=O)c1cccc(NC(=O)N2CCCC2C(=O)Nc2ccc3c(c2)OCCO3)c1 (configuration not stated),493*
COc1ccc(Br)cc1C(=O)Nc1nnn(C)n1,0
CCc1cc2c(=O)[nH]cnc2s1,-9
N#Cc1ccccc1Cn1cc(/C=N/Nc2ccc([N+](=O)[O-])cn2)c2ccccc21,400*
COC(=O)c1ccc(N2CCC(C)CC2)c(N)c1,-3
Cc1ccc2nc(-c3ccccc3)nc(SC(C)C(=O)NCc3cccs3)c2c1 (configuration not stated),-7
OCc1cc(-c2ccc(Cl)c(Cl)c2)on1,-7
Cc1ccc(NC(=O)COC(=O)Cn2nc(C)c([N+](=O)[O-])c2C)c([N+](=O)[O-])c1,6
CCn1c(CNC(=O)c2cccs2)nnc1SCC(=O)Nc1ccc(Cl)cc1,650*
SMILES,INS promoter act
Cc1cc(C2C(C#N)=C(N)OC3=C2C(=O)CC(C)(C)C3)c(C)s1 (configuration not stated),-6
Cc1ccc(N2CC(C(=O)OCc3ccccc3F)CC2=O)cc1 (configuration not stated),-23
CC(C)Cn1c(NCCO)nc2ccccc21,-3
COc1cc2ncnc(NCc3ccc(C)cc3)c2cc1OC,230*
CCCn1c(CCC(=O)O)ccc1-c1cccs1,-3
COc1ccc(N/C(=N/c2nc(C)cc(C)n2)NC(=O)Nc2ccc(Cl)c(Cl)c2)c(OC)c1,3
CCc1nc2sc3c(c2c(=O)o1)CCCC3,-7
Nc1ccc2c3c(cccc13)CC2,377*
COc1ccc(/C=C/C(=O)N(C)C2CCS(=O)(=O)C2)cc1OC (configuration not stated),0
COC(=O)C(Cc1cnc(Cl)s1)(C(=O)OC)c1ccccc1[N+](=O)[O-],-8
O=C(Oc1cccc(N2C(=O)CCC2=O)c1)c1ccccc1,10
Cc1c(OCC(=O)OC(C)C)ccc2c3c(c(=O)oc12)CCC3,7
Cn1c(Cn2c(=O)sc3ccccc32)nnc1SCC(=O)NCCc1ccccc1,100
Cc1sc2nc(CN3CCC(C)CC3)nc(Cl)c2c1C,6
CCOCC(=O)Nc1ccc(S(=O)(=O)Nc2ncccn2)cc1,317
O=C(Nc1c2c(nc3ccccc13)CCCC2)c1ccccc1F,-64
Cc1nn(-c2ccccc2)cc1C(=S)Nc1ccccc1,-7
Cc1ccc(Nc2nc(NCC3CCCO3)nc(N)c2[N+](=O)[O-])cc1C (configuration not stated),5
Cc1cc(C)c2c(=O)[nH]c(SCc3ccccc3C)nc2n1,7
Cc1cc2c(OCC(O)CN3CCCCC3)cccc2[nH]1 (configuration not stated),0
COc1ccc(-n2c(Cn3c(=O)sc4ccccc43)nnc2SC)cc1,12
COc1cc(/C=N/NC(=O)c2ccc(-c3ccccc3)cc2)cc(OC)c1OC,443*
COc1ccc(Nc2nc(-c3cccs3)cs2)cc1,6
CCn1c(=O)cc(OCC(=O)NCCc2cccc(C)c2)c2ccccc21,129*
Cn1c(=O)c(NCCc2ccccc2)c2c3c(cccc31)C(=O)c1ccccc1-2,170*[may fluoresce]
CCCCc1ccc(S(=O)(=O)N2CCN(C(=O)c3ccco3)CC2)cc1,7
NS(=O)(=O)c1ccc(CCNC(=O)c2ccco2)cc1,-7
O=C(O)CCc1ccc(-c2cccs2)n1CC1CCCO1 (configuration not stated),133
O=S(=O)(NN=C1CCCCC1)c1ccccc1,-3
